The target in series [1] is Transcription factor p65 (Mus musculus) (UniProt Q04207). The experiment in a line: Inhibition of NFkappaB nuclear translocation in LPS-stimulated mouse RAW264.7 cells at 20 uM pretreated for 2 hrs followed by LPS-induction by DAPI-staining based immunofluorescence microscopic method. The format is cell-based. In short, it runs like this:
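Cells in eight-well glass chambers preincubated 2 h with samples (20 µM) or Bay 11-7082 before LPS 1 µg/mL; immunostaining with polyclonal anti-p65 and Alexa Fluor 488 secondary to view nuclear translocation.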

Series [2] concerns RBL-2H3. In words: Cytotoxicity against rat RBL2H3 cells at 5 and 20 uM after 24 hrs by MTS assay. In kind it is cell-based. The settings on record: rbl-2h3, 24 h. In short, it runs like this: (§1)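 RBL-2H3 (seeded overnight) or RAW264.7 cells exposed to 5 and 20 µM samples for 24 h; viability by MTS; three independent experiments, mean ± SEM.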
For orientation: Formazan colour is commonly taken as a measure of viable cells.

Series [3] has as its system RAW264.7. In words: Cytotoxicity against mouse RAW264.7 cells at 5 and 20 uM after 24 hrs by MTS assay. In kind it is cell-based. The settings on record: raw264.7, 24 h. In short, it runs like this: as §1
Series [4] relates to RBL-2H3. In words: Anti-inflammatory activity in PMA/A23187-stimulated rat RBL2H3 cells assessed as reduction of beta-hexosaminidase secretion preincubated for 1 hr followed by PMA/A23187 stimulation for 1 hr using 4-nitrophenyl-N-acetyl-beta-D-glucosaminide substrate. The format is functional, cell-based. In short, it runs like this: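 After overnight plating, cells pretreated 1 h then stimulated with 30 ng/mL PMA plus 350 ng/mL A23187 for 1 h; supernatants collected for β-hexosaminidase detection; triplicate, mean ± SEM.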

Series [5] concerns RAW264.7. In words: Anti-inflammatory activity in mouse RAW264.7 cells assessed as reduction in LPS-stimulated iNOS protein expression at 20 uM preincubated for 2 hrs followed by LPS addition measured after 18 hrs by Western blot analysis. In kind it is functional, cell-based. Put shortly:
(§2)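 Pretreatment 2 h with samples (20 µM) then LPS 200 ng/mL for 18 h; COX-2 and iNOS protein by Western blot.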
In general terms: In western blotting, separated proteins are transferred to a membrane and probed.

The subject of series [6] is RBL-2H3. In words: Anti-inflammatory activity in IgE sensitized and DNP-BSA-stimulated rat RBL2H3 cells assessed as reduction of IL4 secretion preincubated for 2 hrs followed by DNP-BSA stimulation for 18 hrs by ELISA. In kind it is functional, cell-based. Put shortly:
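IgE-sensitized cells (overnight, 37 °C) pretreated with compounds 2 h, then challenged with 1 µg/mL DNP-BSA for 18 h; IL-4 in supernatant quantified by ELISA kit. Cells seeded in 48-well plates overnight; triplicate, mean ± SEM.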

Series [7] relates to RAW264.7. In words: Anti-inflammatory activity in mouse RAW264.7 cells assessed as inhibition of LPS-induced TNF-alpha production at 20 uM preincubated for 2 hrs followed by LPS addition measured after 24 hrs by ELISA. The format is functional, cell-based. In short, it runs like this:
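Cells pretreated 2 h with compounds (20 µM) before LPS (500 ng/mL) for 24 h; supernatant TNF-α by ELISA kit; triplicate, mean ± SEM.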
Background: An ELISA detects its analyte on a solid surface through an enzyme-linked reagent.

Series [8] concerns RBL-2H3. The experiment in a line: Anti-inflammatory activity in PMA/A23187-stimulated rat RBL2H3 cells assessed as reduction of IL4 secretion preincubated for 2 hrs followed by PMA/A23187 stimulation for 18 hrs by ELISA. The format is functional, cell-based. Put shortly: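 Cells plated overnight, pretreated 2 h, then stimulated with 30 ng/mL PMA plus 350 ng/mL A23187 for 18 h; supernatant IL-4 by ELISA kit; triplicate, mean ± SEM.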

Series [9] has as its target Transcription factor p65 (Homo sapiens) (UniProt Q04206). The experiment in a line: Inhibition of PMA-induced NFkappaB P65 activation (unknown origin) expressed in human HEK293T cells transfected with pNF-kappaB-SEAP preincubated for 2 hrs followed by PMA stimulation measured after overnight incubation by NFkappaB reporter gene assay. In kind it is cell-based. Put shortly: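 293T cells carrying pNFκB-SEAP reporter plasmid, pretreated with samples then PMA-stimulated; NF-κB transcription read as SEAP; triplicate, mean ± SEM.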

The subject of series [10] is RAW264.7. The experiment in a line: Anti-inflammatory activity in mouse RAW264.7 cells assessed as reduction in LPS-stimulated COX2 protein expression at 20 uM preincubated for 2 hrs followed by LPS addition measured after 18 hrs by Western blot analysis. The format is functional, cell-based. Put shortly: as §2
For series [11], the system named is RAW264.7. In words: Anti-inflammatory activity in mouse RAW264.7 cells assessed as inhibition of LPS-induced nitric oxide production preincubated for 2 hrs followed by LPS addition measured after 24 hrs by Griess method. The format is functional, cell-based. In short, it runs like this: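 Following 2 h sample pretreatment, LPS added for 24 h; supernatant NO read with Griess reagent; triplicate, mean ± SEM.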

The source made the active and inactive calls. The calls are words filed in the database; no cut-off is given here.

Transcription factor p65 (Homo sapiens), sequence (Q04206 whole entry): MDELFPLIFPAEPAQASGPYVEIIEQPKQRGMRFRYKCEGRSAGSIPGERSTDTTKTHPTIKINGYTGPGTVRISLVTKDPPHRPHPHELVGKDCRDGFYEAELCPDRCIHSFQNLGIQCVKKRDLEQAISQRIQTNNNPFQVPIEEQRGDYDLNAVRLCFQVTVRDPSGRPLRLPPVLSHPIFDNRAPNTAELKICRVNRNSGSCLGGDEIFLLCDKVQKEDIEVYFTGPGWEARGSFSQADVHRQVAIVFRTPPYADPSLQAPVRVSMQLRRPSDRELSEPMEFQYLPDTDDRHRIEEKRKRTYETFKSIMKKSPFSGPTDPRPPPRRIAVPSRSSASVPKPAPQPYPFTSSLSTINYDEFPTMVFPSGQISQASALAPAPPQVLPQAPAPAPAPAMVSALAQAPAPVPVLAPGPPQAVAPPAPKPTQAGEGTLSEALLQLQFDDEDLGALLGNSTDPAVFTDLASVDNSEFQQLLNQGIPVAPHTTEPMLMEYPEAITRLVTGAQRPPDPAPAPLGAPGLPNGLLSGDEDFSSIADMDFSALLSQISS
Transcription factor p65 (Mus musculus), sequence (Q04207 whole entry): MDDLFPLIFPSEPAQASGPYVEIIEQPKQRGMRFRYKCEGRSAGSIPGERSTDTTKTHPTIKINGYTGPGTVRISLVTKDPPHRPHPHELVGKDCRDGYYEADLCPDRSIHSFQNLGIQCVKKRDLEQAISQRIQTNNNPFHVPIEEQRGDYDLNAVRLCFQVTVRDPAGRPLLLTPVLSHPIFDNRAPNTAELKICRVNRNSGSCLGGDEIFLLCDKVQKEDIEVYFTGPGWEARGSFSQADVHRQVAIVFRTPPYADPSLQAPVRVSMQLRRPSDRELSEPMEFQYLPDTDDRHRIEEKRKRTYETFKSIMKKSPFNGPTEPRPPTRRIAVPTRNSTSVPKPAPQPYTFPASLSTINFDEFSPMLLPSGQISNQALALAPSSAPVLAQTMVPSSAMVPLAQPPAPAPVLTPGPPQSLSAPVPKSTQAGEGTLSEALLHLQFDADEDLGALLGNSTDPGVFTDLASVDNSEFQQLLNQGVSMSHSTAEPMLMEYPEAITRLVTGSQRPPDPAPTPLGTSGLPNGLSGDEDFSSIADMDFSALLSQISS

Consider `Cc1ccc(S(=O)(=O)/C=C/C#N)cc1`, for which, in series [1], the “NFkappaB nuclear translocation inhibition (qualitative call)” value is “Active”.
As to `COc1cc2c(=O)oc3c(OC)c(OC)cc4c(=O)oc(c1O)c2c34`, the Activity result in the series on RBL-2H3 [2] and in the series on RAW264.7 [3] was “Toxic” each time.
On to `CC(CCCC(C)(C)O)CCO[C@@H]1O[C@H](CO[C@@H]2O[C@@H](CO)[C@H](O)[C@H]2O)[C@@H](O)[C@H](O)[C@H]1O` (stereo not given in full), for which the outcome with RBL-2H3 [4], in the series on RAW264.7 [5], in the series on RAW264.7 [7], in the series with RAW264.7 [10] and in the series on RAW264.7 [11] was Active. The Activity entry in the series with RBL-2H3 [2] was “Non-Toxic”; in the series with RBL-2H3 [6], “Dose-dependent effect”; in the series on RBL-2H3 [8] it was “Dose-dependent effect”; with RAW264.7 [3], “Non-Toxic”. For the same compound, in series [9], the inhibition result was “Dose-dependent effect”. Moreover, the “NFkappaB nuclear translocation inhibition (qualitative call)” value in series [1] was “Active”.
For `C=CCc1ccc(O[C@@H]2O[C@H](CO[C@@H]3OC[C@@H](O)[C@H](O)[C@H]3O)[C@@H](O)[C@H](O)[C@H]2O)cc1`, the outcome in the series on RBL-2H3 [4], in the series on RAW264.7 [5], in the series with RAW264.7 [7], in the series on RAW264.7 [10] and with RAW264.7 [11] was Active. Moreover, the Activity result with RBL-2H3 [2] was “Non-Toxic”; in the series on RBL-2H3 [6] it was “Dose-dependent effect”; in the series with RBL-2H3 [8], “Dose-dependent effect”; in the series with RAW264.7 [3] it was “Non-Toxic”.
On to `Cc1ccc(-c2cc(C(F)(F)F)nn2-c2ccc(S(N)(=O)=O)cc2)cc1`, for which the result with RAW264.7 [10] was Active.
Take `CC1=C2C3=CC[C@@H]4[C@@]5(C)CC[C@H](O[C@@H]6OC[C@H](O)[C@H](O)[C@H]6O)C(C)(C)[C@@H]5CC[C@@]4(C)[C@]3(C)CC[C@@]2(C(=O)O[C@@H]2O[C@H](CO)[C@@H](O)[C@H](O)[C@H]2O)CC[C@H]1C`: the outcome in the series with RBL-2H3 [4], in the series on RAW264.7 [5], in the series on RAW264.7 [7], with RAW264.7 [10] and in the series with RAW264.7 [11] was Active. In addition, the Activity result with RBL-2H3 [2] is “Non-Toxic”; with RBL-2H3 [6] it was “Dose-dependent effect”; with RBL-2H3 [8], “Dose-dependent effect”; with RAW264.7 [3], “Non-Toxic”. Also, the inhibition entry in series [9] is “Dose-dependent effect”. The “NFkappaB nuclear translocation inhibition (qualitative call)” value in series [1] is “Active”.
For `C[C@@H]1CC[C@]2(C(=O)O[C@@H]3O[C@H](CO)[C@@H](O)[C@H](O)[C@H]3O)CC[C@]3(C)C(=CC[C@@H]4[C@@]5(C)C[C@@H](O)[C@@H](O)C(C)(C)[C@@H]5CC[C@]43C)[C@@H]2[C@]1(C)O`, the result in the series with RBL-2H3 [4] and with RAW264.7 [7] was Active. The Activity entry was “Non-Toxic” in the series on RBL-2H3 [2], “Dose-dependent effect” in the series on RBL-2H3 [6], “Dose-dependent effect” with RBL-2H3 [8] and “Non-Toxic” in the series with RAW264.7 [3].
Take `C[C@@H]1CC[C@]2(C(=O)O)CC[C@]3(C)C(=CC[C@@H]4[C@@]5(C)CC[C@H](O[C@@H]6OC[C@H](O)[C@H](O)[C@H]6O)C(C)(C)[C@@H]5CC[C@]43C)[C@@H]2[C@]1(C)O`: the outcome in the series with RBL-2H3 [4], in the series on RAW264.7 [7] and in the series with RAW264.7 [11] was Active. For the same compound, the Activity result in the series on RBL-2H3 [2] was “Non-Toxic”; with RBL-2H3 [6] it was “Dose-dependent effect”; in the series on RBL-2H3 [8], “Dose-dependent effect”; in the series on RAW264.7 [3] it was “Non-Toxic”. In addition, the inhibition entry in [9] is “Dose-dependent effect”. Further, in series [1], the “NFkappaB nuclear translocation inhibition (qualitative call)” value was “Active”.

Source of the values: ChEMBL document CHEMBL4118175, “Anti-allergic inflammatory components from Sanguisorba officinalis L” (Bioorg Med Chem Lett, 2018).
